The nature of this series: Toxicity liver stage against HepG2, at 10uM. To be noted: human, HepG2-A16-CD81EGFP cells; read-out: INHIBITION
The class given is cell-based. Also noted: test concentration 10 uM, cell line HepG2-A16-CD81EGFP. The gist of the method:
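Uninfected HepG2-A16-CD81EGFP cells, 3 × 10^3 per well, 1536-well, plated on prespotted compound at 10 μM final, parasite-free screening media added to match infected plates; puromycin 10 μM positive, DMSO 0.5% negative; run in parallel with 48 h PbLuc assay at 37 °C, 5% CO2; viability by CellTiter-Glo luminescence, normalized to controls.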
`CC(Sc1nc(N)cc(N)n1)c1nc(C(C)(C)C)no1` (stereo unspecified): the cytotoxicity at 10 µM was -5.27%.

Regarding `CC[C@H]1CN2CC[C@H]1C[C@@H]2CNC(=O)Nc1ccc(Br)cc1`, the cytotoxicity at 10 µM was determined as 1.08%.

Regarding `O=C(NC[C@H]1CCCC[C@H]1O)c1ccc2nc(-c3ccco3)[nH]c2c1`, the cytotoxicity at 10 µM is -5.78%.

For `CCN(C)C(=O)c1ccc2c(c1)C(c1nc[nH]n1)CN2S(C)(=O)=O` (stereo unspecified), the cytotoxicity at 10 µM is -137%.

On to `CO[C@H]1CN(S(=O)(=O)c2cn(C)cn2)[C@@H]2CCCO[C@H]12`, for which the cytotoxicity at 10 µM is -132%.

As for `O=C(c1ccc[nH]1)N1CCOC2(COCCN(c3cncnc3)C2)C1` (stereo unspecified), the cytotoxicity at 10 µM is 7.7%.

For the molecule `Cn1cc(CN2CCC3(CCCN(C(=O)c4cscn4)C3)C2)cn1` (stereo unspecified), the cytotoxicity at 10 µM turned out to be 1.71%.

In the case of `COCCN1C(=O)CCC12CCCN(c1ncc(F)cn1)CC2` (stereo unspecified), the cytotoxicity at 10 µM was -8.92%.

Consider `CC(C)[C@H](NC(=O)NC1CCS(=O)(=O)C1)C(=O)NCc1ccccc1Cl` (stereo partly specified), for which the cytotoxicity at 10 µM is 5.91%.

`CC(C)n1ncc2c1NC(=O)CC21C(=O)Nc2c(Cl)cccc21` (stereo unspecified): the cytotoxicity at 10 µM is -1.58%.

For `CCOC(=O)CCNC(=O)N1CCN(c2nc3ccccc3n2C)CC1`, the cytotoxicity at 10 µM came to 4.88%.

For the molecule `Cc1ncsc1CN1C[C@@H]2COC[C@]2(COc2ccc(C#N)cn2)C1`, the cytotoxicity at 10 µM is -25.6%.

Regarding `O=C(Nc1cc(-c2ccncc2)no1)C1CCCCC1`, the cytotoxicity at 10 µM was -5.37%.

For `O=C(Cn1cc(I)cn1)N1CCc2ccccc2C1`, the cytotoxicity at 10 µM came out at 11.2%.

On to `COc1ccccc1N1CC(NC(=O)Cn2cc(C)nn2)CC1=O` (stereo unspecified), for which the cytotoxicity at 10 µM is 11.6%.

As to `CS(=O)(=O)c1cn[nH]c1C1CCCCN1C(=O)c1ccsc1` (stereo unspecified), the cytotoxicity at 10 µM is -18.6%.

Regarding `COCCN1CCC(c2cncc(N(C)C)n2)CC1`, the cytotoxicity at 10 µM was -25.5%.

With `O=C(CN1CCS(=O)(=O)CC1)Nc1ccc(N2CCCC2)nc1`, the cytotoxicity at 10 µM amounted to 10.3%.

`O=S(=O)(Cc1cc(-c2ccccc2)no1)CC1CCCO1` (stereo unspecified): the cytotoxicity at 10 µM was 4.7%.

For the molecule `CC(C)c1nnc2n1CCN(Cc1cccc3c1OCCO3)C2`, the cytotoxicity at 10 µM is -1.26%.

On to `O=C(Nc1ccc(-c2csnn2)cc1)N1CC[C@H](O)C1`, for which the cytotoxicity at 10 µM was -4.62%.

For the molecule `CC(C)c1nnc(CN2CC(n3cccn3)Cc3ccccc32)o1` (stereo unspecified), the cytotoxicity at 10 µM is -146%.

Take `Cc1cccc(N2CCN(C(=O)CNCCn3cccn3)CC2)c1`: the cytotoxicity at 10 µM was -6.16%.

In the case of `Cc1cnn(CCNc2cnc3ccccc3n2)c1`, the cytotoxicity at 10 µM stood at 11.4%.

For `Cc1oc(C(=O)Nc2cccc(Cl)c2C)cc1S(N)(=O)=O`, the cytotoxicity at 10 µM stood at 7.46%.

On to `CCCNC(=O)CNC(=O)CC1CCCc2cc(OC)ccc21` (stereo unspecified), for which the cytotoxicity at 10 µM was -4.52%.

In the case of `COc1ccc2c(c1)CCCC2CC(=O)NCC(=O)O` (stereo unspecified), the cytotoxicity at 10 µM was -4.31%.

In the case of `Cc1nc(C)c(C(=O)N2CCc3c(Cl)cccc32)o1`, the cytotoxicity at 10 µM is -1.55%.

Consider `Cc1cc(CNC(=O)NCC(O)c2cccc(C(F)(F)F)c2)no1` (stereo unspecified), for which the cytotoxicity at 10 µM is -6.79%.

On to `CCc1ncncc1C(=O)NCCNS(=O)(=O)c1ccc(C)cc1`, for which the cytotoxicity at 10 µM was -5.95%.

In the case of `Cc1ccccc1CN(Cc1ccccn1)C(=O)CN(C)C(C)C`, the cytotoxicity at 10 µM is -0.675%.

For `Cc1c(C(=O)NC2=NCCS2)cnn1-c1ccc(Cl)cc1`, the cytotoxicity at 10 µM was found to be 1.51%.

Take `O=C(CCc1cccs1)NCC1CCCN1c1cccnn1` (stereo unspecified): the cytotoxicity at 10 µM was -1.9%.

On to `CCNS(=O)(=O)C1CCN(C(=O)c2c(F)cc(F)cc2F)C1` (stereo unspecified), for which the cytotoxicity at 10 µM stood at 7.43%.

In the case of `CC(C)NC(=O)NCc1ccnc(N(C)C)n1`, the cytotoxicity at 10 µM is -3.63%.

Take `N#Cc1ccc(CNC(=O)C2=NN(c3ccccc3)C(=O)CN2)cc1`: the cytotoxicity at 10 µM was -1.8%.

With `c1cnn(CC2CN(Cc3csc(-c4ccsc4)n3)CCO2)c1` (stereo unspecified), the cytotoxicity at 10 µM stood at 3.23%.

As for `Cc1ccc(-c2nnc(CN3CCNC(=O)C3)o2)cc1`, the cytotoxicity at 10 µM was -1.26%.

With `Cc1cc(NC(=O)NCCc2cccnc2)n(C)n1`, the cytotoxicity at 10 µM is -3.86%.

For `Cn1ccnc1-c1cccc(NC(=O)NCCCN2CCOCC2)c1`, the cytotoxicity at 10 µM was -5.01%.

For `Cc1ccc(NC(=O)N(CCO)Cc2ccsc2)cc1`, the cytotoxicity at 10 µM turned out to be 3.58%.

Take `O=C(CCNS(=O)(=O)c1ccccc1)N1CCOC(c2ccccc2)C1` (stereo unspecified): the cytotoxicity at 10 µM turned out to be 6.6%.

In the case of `COc1ccc2cccc(CC(=O)NCc3nccc(N)n3)c2c1`, the cytotoxicity at 10 µM was found to be 0.684%.

For the molecule `CC(C)Cn1cnnc1C1CCCN1C(=O)c1cc2ccccn2c1` (stereo unspecified), the cytotoxicity at 10 µM is -0.384%.

Turning to `Cc1ccc(N2CCCC(N(C)c3ncnc4c3CCC4)C2)nn1` (stereo unspecified), the cytotoxicity at 10 µM came to 6.86%.

As to `CCS(=O)(=O)N(C)C1CCN(Cn2ccc(-c3ccc(F)cc3)n2)CC1`, the cytotoxicity at 10 µM came to 1.95%.

As to `Cc1nc(CNC(=O)Nc2ccc(N(C)C)nc2)sc1C`, the cytotoxicity at 10 µM is -0.222%.

Turning to `Cc1cc(C)n(C2CN(Cc3ccccn3)C2)n1`, the cytotoxicity at 10 µM is -3.67%.

`Cc1nn2c(nc1=O)-c1ccccc1NC2C(=O)O` (stereo unspecified): the cytotoxicity at 10 µM is 5.32%.

With `CN(C)C(=O)C1CSCN1C(=O)CCc1ccco1` (stereo unspecified), the cytotoxicity at 10 µM is -6.53%.

On to `C=C(C)COCCNC(=O)N1CCc2c(cccc2OC)C1`, for which the cytotoxicity at 10 µM is 3.55%.

For the molecule `CC(C)c1nc(CNc2ccc(CNS(C)(=O)=O)cc2)cs1`, the cytotoxicity at 10 µM came out at 3.82%.

As for `Cn1ccc(NC(=O)Cc2cccc(F)c2)n1`, the cytotoxicity at 10 µM was 1.44%.

Turning to `Cc1csc2c(=O)n(CCN3CCNCC3)cnc12`, the cytotoxicity at 10 µM was -3.5%.

Consider `Cc1nc(CNC(=O)CC2C(=O)NCCN2Cc2ccccc2C)n[nH]1` (stereo unspecified), for which the cytotoxicity at 10 µM was -7.21%.

For the molecule `COc1cc(C(=O)NCC2CCCN(Cc3ccco3)C2)ccn1` (stereo unspecified), the cytotoxicity at 10 µM is -3.94%.

In the case of `CC1(C)OC(=O)N(CC(=O)N2CCC(c3ccccc3Cl)C2)C1=O` (stereo unspecified), the cytotoxicity at 10 µM was -21.4%.

For `CO[C@H]1CN(Cc2c(C)ccc3ncccc23)CC[C@H]1N`, the cytotoxicity at 10 µM was -146%.

As for `O=C(CCN1CCCCC1)N1CCC(Cc2ccc(CO)cc2)C1` (stereo unspecified), the cytotoxicity at 10 µM is -7.33%.

With `Cc1cc(CC(=O)N2CCN(C)[C@@H]3CS(=O)(=O)C[C@@H]32)ccc1F`, the cytotoxicity at 10 µM is -3.89%.

On to `Cc1nc(O)cc(CN2C[C@H](NC(=O)C3CCCC3)[C@@H](C3CC3)C2)n1`, for which the cytotoxicity at 10 µM was -4.7%.

Regarding `O=C(CN1CCCC1c1nc(-c2ccccn2)no1)N1CCNCC1` (stereo unspecified), the cytotoxicity at 10 µM came to 9.28%.

With `COc1ccc(Cl)cc1C(C(=O)O)N(C)Cc1ccon1` (stereo unspecified), the cytotoxicity at 10 µM is -5.92%.

For the molecule `CC(C)C1CN(c2ncccc2Cl)CCC(=O)N1Cc1ccc(F)cc1` (stereo unspecified), the cytotoxicity at 10 µM came to 2.41%.

Consider `CCn1ccnc1CNc1nccc(-c2cn(C)nc2C)n1`, for which the cytotoxicity at 10 µM is -4.6%.

With `Cn1cc(C(=O)N2CCCN(C3Cc4ccccc4C3)CC2)cn1`, the cytotoxicity at 10 µM was -3.68%.

Take `CNC(=O)[C@@H]1C[C@H](N)CN1Cc1cc2cc(OC)ccc2nc1O`: the cytotoxicity at 10 µM is -6.69%.

As for `CN1CCCC(c2nc3c([nH]2)CC(C)(C)CNC3=O)C1` (stereo unspecified), the cytotoxicity at 10 µM turned out to be 9.01%.

In the case of `Cc1csc(S(=O)(=O)N2CCN(C)C3(CCC(=O)N(C)CC3)C2)c1` (stereo unspecified), the cytotoxicity at 10 µM is 1.67%.

Turning to `Cc1[nH]c(=O)[nH]c(=O)c1CC(=O)N1CCCN(CC2CC2)C(C(C)C)C1` (stereo unspecified), the cytotoxicity at 10 µM is -160%.

Turning to `CCn1c(N)nc2cc(C(=O)N3CCCOCC3)cnc21`, the cytotoxicity at 10 µM was -8.24%.

Regarding `CCNC(=O)[C@@H]1C[C@H](N)CN1c1cc(CC)nc(N(C)C)n1`, the cytotoxicity at 10 µM is -3.08%.

As to `Cc1cnc(C(=O)N2CCCC(Cn3cc(C4CC4)nn3)C2)cn1` (stereo unspecified), the cytotoxicity at 10 µM is -1.15%.

On to `COc1ccc(C(=O)N2CC(c3ccncc3)C2)c(OC)c1OC`, for which the cytotoxicity at 10 µM is -1.86%.

With `c1ccc(CCN2CCOC(CNc3cccnn3)C2)nc1` (stereo unspecified), the cytotoxicity at 10 µM was -1.56%.

Take `COCCN1CCN(CCS(C)(=O)=O)CC1C` (stereo unspecified): the cytotoxicity at 10 µM is -1.22%.

For the molecule `NC(=O)C1CN(C(=O)Nc2ccccc2Oc2ccccc2Cl)CCO1` (stereo unspecified), the cytotoxicity at 10 µM was -10.5%.

Regarding `Cc1noc(C2CCCN(C(=O)c3ccc(N(C)C)nc3)C2)n1` (stereo unspecified), the cytotoxicity at 10 µM is -4.69%.

Consider `CCn1cc(CN2CCCN(C(=O)c3cccc(C#N)c3)CC2)cn1`, for which the cytotoxicity at 10 µM was determined as 0.893%.

For the molecule `CCOc1ncccc1CNC(=O)NCC(O)c1ccccc1OC` (stereo unspecified), the cytotoxicity at 10 µM is -6.85%.

With `Cc1nn(C)c(C)c1C1CCCN1C(=O)c1ccc(N(C)C)nn1` (stereo unspecified), the cytotoxicity at 10 µM is -10.6%.

`NC(=O)C1CCN(C(=O)NCCOc2ccc3c(c2)OCO3)C1` (stereo unspecified): the cytotoxicity at 10 µM was -13.3%.

On to `O=C(c1cn(-c2ccccc2)nn1)N1CCCC(n2cccn2)C1` (stereo unspecified), for which the cytotoxicity at 10 µM was -7.85%.

On to `CCn1c(C)nnc1CN(C)C1CCN(CCCSC)C1` (stereo unspecified), for which the cytotoxicity at 10 µM is -6.21%.

Turning to `Cc1cc(CN(C)C2CCCN(Cc3noc(C)n3)C2)on1` (stereo unspecified), the cytotoxicity at 10 µM is -5.85%.

On to `Cc1csc(CNC(=O)Cc2ccc3c(c2)OCCO3)n1`, for which the cytotoxicity at 10 µM was -1.3%.

`CCn1cnnc1C1CCCN(C(=O)COc2ccc(Cl)cc2)C1` (stereo unspecified): the cytotoxicity at 10 µM is -5.26%.

As to `Cn1cc(N2C[C@@H]3CN(Cc4ccoc4)C[C@@H]3C2=O)cn1`, the cytotoxicity at 10 µM was -2.93%.

For `COc1ccc2c(c1)C1(CCN(Cc3ccccn3)CC1)N(C)CC2`, the cytotoxicity at 10 µM is -150%.

As for `Cc1nn(C)c(N(C)C)c1CNCc1cccc(CN(C)C)c1`, the cytotoxicity at 10 µM is -3.01%.

Consider `O=C(c1ccco1)N1CCCC12CCN(c1ncccn1)CC2`, for which the cytotoxicity at 10 µM came out at 3.23%.

`CN1CCS(=O)(=O)[C@@H]2CCN(C(=O)c3ccccc3)CC[C@@H]21`: the cytotoxicity at 10 µM is -127%.

In the case of `O=C(NC[C@H]1OC[C@@H]2CN(Cc3ccco3)CC[C@@H]21)c1cscn1`, the cytotoxicity at 10 µM is -145%.

With `Cc1noc(C)c1CN(C)CC(=O)Nc1ccnn1C(C)C1CC1` (stereo unspecified), the cytotoxicity at 10 µM was -2.82%.

Turning to `CSCC(=O)N1C[C@@H]2CC[C@H]1CN(C1Cc3ccccc3C1)C2`, the cytotoxicity at 10 µM was -6.08%.

Regarding `O=C(c1cnccn1)N1C[C@H]2CC[C@@H](C1)N(C(=O)CCc1ccsc1)C2`, the cytotoxicity at 10 µM came out at 3.24%.

The values above are taken from ChEMBL document CHEMBL4513216, “Probing the Open Global Health Chemical Diversity Library for Multistage-Active Starting Points for Next-Generation Antimalarials” (ACS Infect Dis, 2020).
